CAL PDZ FP-1 – CAL PDZ peptide-binding inhibitors, primary screen, biochemical, fluorescence polarization, Cer-tagged CAL PDZ, HTS; purified CAL PDZ, TMR-peptide fluorescence polarization, 1 h; inhibition, % at 20 µM; hit rate 0.02% among 330,000; AID 504414, 2011;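 active = highest replicate inhibition of at least 40%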;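 note: plate controls were DMSO neutral control wells for no effect and unlabeled competitor peptide control wells for full effect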
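Test system: purified CerCALP PDZ construct; Compound dosing: one concentration, 20 µM compound; Also added: TMR-labelled reporter peptide T*-PRC34 bound in PDZ groove; Read-out: inhibition from polarization loss; Controls: unlabelled peptide and DMSO controls; Signal: FP readout, S and P plane fluorescence; Incubation: 1 h at RT.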
LANA-H2A inh – blockers of LANA interaction with H2A/H2B – biochemical, FP readout, HTS, primary screen | Protein LANA1 (Human herpesvirus 8 type P (isolate GK18)), Q9QR71 | cell-free LANA-H2A/H2B peptide, fluorescence polarization | inhibition, % (test concentration not listed) | hit rate 0.6% among 320,000 | AID 2629, 2010; in the data active = inhibition mostly above about 10%, no sharp cut-off; inactive = mostly below about 6.7%
Keap1 Nrf2 FP – Keap1-Nrf2 protein-protein interaction inhibitors, primary screen, biochemical, fluorescence polarization, single point; Kelch-like ECH-associated protein 1 (Homo sapiens), Q14145; Keap1 Kelch-Nrf2 peptide fluorescence polarization, 1536-well; inhibition, % at 9.4 µM; hit rate 0.15% among 340,000; AID 504523, 2011; in the data active = inhibition above about 12%;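 note: human Keap1 Kelch domain with fluorescein labeled Nrf2 9mer peptide probe; 0% = neutral control wells and 100% = peptide positive control; higher means more block of Keap1 binding to Nrf2 peptide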
C-LANA FP – inhibitors of KSHV C-LANA binding to DNA, primary screen, biochemical, fluorescence polarization, FAM-LBS DNA, MBP-C-LANA, single point. Kaposi's sarcoma herpesvirus LANA C-terminal domain (residues 932-1162) DNA binding. inhibition, % at 9 µM. hit rate 0.078% among 340,000. AID 504423, 2011;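 active = highest replicate inhibition at or above 60% at 9 µM, even if other replicates fall short; inactive = all replicates below 60% inhibition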;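 note: 0% = neutral control wells and 100% = 4 µM acridine orange control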
CAL PDZ FP-2 – untagged CAL PDZ binding inhibitors, primary screen, biochemical, fluorescence polarization, HTS; hit rate 0.92% among 300,000; AID 602252, 2012; Golgi-associated PDZ and coiled-coil motif-containing protein (Homo sapiens), Q9HD26; purified CAL PDZ, TMR-peptide fluorescence polarization, 1 h; inhibition, % at 24.9 µM;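 active = mean inhibition of at least 30% with at least half of replicates also reaching 30%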;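 note: 0% = DMSO neutral control and 100% = excess unlabeled competitor peptide PRC23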
CaV13 FRET inh – Disruptors of the CACNA1D IQ motif to Ca2+-dependent inactivation inhibitor domain association, primary screening, Förster resonance energy transfer in intact living …; HEK cells, CFP/YFP FRET ICDI-IQ, plate reader, 10 min; percent FRET-ratio fall versus neutral wells; inhibition, % at 12.3 µM; hit rate 0.098% among 340,000;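 active = mean replicate inhibition of at least 30% and at least 1% of replicates passing that level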;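 note: 0% = median of the neutral control wells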
* marks the source's active call; other numbers are inactive results; nt = no result given; + = active, no number; ! = a repeat was not active. The list is not random: actives were taken first. Their share in the collection is about 1.5%.

SMILES	CAL PDZ FP-1	LANA-H2A inh	Keap1 Nrf2 FP	C-LANA FP	CAL PDZ FP-2	CaV13 FRET inh
O=C(Cc1ncon1)Nc1ccc(F)c(F)c1F	0.0	-10.1	0.3	1.3	78.1*	-0.9
Cc1ccc(CN2C(=O)CSCC2(C)C(=O)Nc2c(C)cccc2C)cc1 (centres undefined)	nt	nt	nt	nt	nt	-6.2
CCC1=Nc2cc(C(=O)NCCN3CCOCC3)ccc2Sc2ccc(C)cc21	-2.4	5.1*	-2.3	-0.2	-3.0	-1.7
COc1ccc(-[n+]2c(C)cc(/C=C3\Sc4ccccc4N3C)cc2C)cc1	3.9	-98.7	-19.5	-10.7	-0.5	34.4*
CCCCN1C(=O)C(=O)c2cc(Cl)ccc21	0.8	+	2.5	1.3	1.2	-3.6
CCN(CC(=O)Nc1ccc(NC(C)=O)cc1)C(=O)c1cc(-c2ccccc2)nn1-c1ccccc1	-1.2	-1.9	1.3	-0.9	-3.3	-4.4
NCCN1C(=O)S/C(=C\c2ccc3c(c2)OCO3)C1=O	-1.4	0.2	-10.5	-0.6	-1.8	-3.0
CC(C)(C)NC(=O)C[C@H]1C[C@H](C(=O)N2CCCCC2)[C@@]2(C)c3[nH]c4cc(-c5ccco5)ccc4c3CCN2C1=O	-0.1	nt	-2.1	-0.8	64.5*	-6.1
COc1ccccc1N1CCN(CC(O)COc2cccc3ccccc23)CC1 (centres undefined)	-1.9	23.5*!	-2.6	-1.6	-4.8	-5.1
CC(=O)Nc1sc(NC(=O)c2ccc(C)cc2)nc1-c1cccs1	nt	-2.3	1.4	-1.6	73.4*	-4.5
CCCCNC(=O)C1CCN(C(=O)C2CCN(S(=O)(=O)c3ccc(C)cc3)CC2)CC1	-1.1	12.6*	0.1	-0.4	-3.8	-7.1
CCN(C(=O)COC(=O)CCc1ccccc1)c1ccccc1	-2.0	-2.0	2.3	-0.1	-19.9	-6.9
COCCCNC(=O)C[C@H]1C[C@@]2(C(=O)OC)C(=C[C@H](C3CCCC3)O[C@@H]2C)N(Cc2ccccc2)C1=O	nt	nt	nt	nt	nt	-10.5
Cc1cc([N+](=O)[O-])nn1CC(=O)N/N=C/c1ccccc1O	-0.8	-6.1	3.2	1.1	9.6	-16.9
COc1ccc2c(CC(=O)Nc3nc(C)cs3)coc2c1	-2.0	-4.4	0.5	1.0	-2.8	0.8
COc1ccc(CC(=O)Nc2ccc(S(=O)(=O)Nc3cc(C)on3)cc2)cc1	-1.2	4.9	-0.7	1.1	48.9*	-4.9
Cc1nn(-c2ccccc2)c(N)c1N=Nc1cccnc1	-2.7	-0.1	-1.7	0.2	-3.4	-4.1
O=C(NCCc1ccccc1F)c1ccc2c(c1)OCCO2	-0.7	4.3	1.7	-2.9	47.0*	-6.3
O=C(c1n[nH]c2ccccc12)N1CCOCC1	-2.0	0.4	2.3	1.7	-0.9	0.9
O=C(CSc1nnc(CNC(=O)c2cccs2)o1)Nc1ccccc1	-0.8	4.0	-3.7	0.4	-3.8	-5.0
CC(C)CSC1=NSC2=NC(=O)/C(=C\c3coc4ccccc4c3=O)C(=N)N12	-1.7	60.3*	-121.7	5.5	-3.8	-10.9
CCCN1C(=O)c2n[nH]c(C)c2C1c1ccc(Br)cc1 (centres undefined)	nt	nt	nt	nt	nt	-2.0
Cc1ccccc1Cn1ccc(NC(=O)c2cnn3c2NC(c2ccccc2)CC3C(F)(F)F)n1 (centres undefined)	0.4	+	-7.5	0.3	nt	-7.8
CC(C)[C@H](NC(N)=O)C(=O)Nc1ccc(OCc2ccccc2)cc1	-1.6	0.6	-0.3	-0.7	-5.8	-5.3
CC(C)=C1C(=O)NN(c2ccc(C)c(Cl)c2)C1=O	0.2	-2.6	-5.3	1.2	-4.6	-4.8
SMILES	CAL PDZ FP-1	LANA-H2A inh	Keap1 Nrf2 FP	C-LANA FP	CAL PDZ FP-2	CaV13 FRET inh
CCN(CC)c1ccc2cc(-c3nc4ccccc4n3C)c(=O)oc2c1	-2.5	-3.1	-5.9	4.2	nt	16.3
Cc1nc2ccc(NC(=O)[C@@H](NC(=O)c3c(F)cccc3F)C(C)C)cc2s1	-0.7	+	-3.6	1.4	-3.1	-3.5
CCOc1ccc(C2CC(c3c(O)c4ccccc4oc3=O)=NN2c2ccccc2)cc1OC (centres undefined)	-3.2	-42.5	-7.7	-1.1	-1.9	165.0*
CC(=Nc1ccc(Cl)cc1N)c1c(O)cc(C)oc1=O	nt	nt	nt	nt	nt	-5.2
Cc1cc(N2CCNC[C@@H]2C)ccc1N1CCN(Cc2ccccc2)[C@H](C)C1	nt	nt	nt	nt	nt	-7.9
Cc1nonc1OCCNCCNc1ccccc1[N+](=O)[O-]	-1.9	23.8*	-3.3	1.4	-0.7	9.0
O=C(CN1CCN(c2ccccc2F)CC1)NCc1ccccc1	0.3	32.9*	-6.7	0.6	-3.4	-21.5
O=C(NC1CC1)c1ccc2c(c1)S(=O)(=O)c1cc(Cl)ccc1C2=O	nt	0.2	nt	nt	nt	-5.6
COc1ccc(CCNC(=O)CS(=O)Cc2nc(-c3ccccc3F)oc2C)cc1OC (centres undefined)	-3.7	0.1	-8.9	0.7	-0.9	-2.6
Cc1[nH]n(C)c(=O)c1[N+](=O)[O-]	-2.5	-0.6	-1.4	-0.7	-3.7	1.9
CCOC(=O)C1=C(C)NC(C)=C(C(=O)OCC)C1c1ccc(Br)o1	-1.6	1.0	-2.6	1.1	178.6*	-5.8
COc1ccc(S(=O)(=O)N2CCC(C(=O)N[C@H](C(=O)N3CCCC3)C(C)C)CC2)cc1	-0.2	-4.6	-1.1	-0.4	93.7*	-7.2
Cc1nc(/C(N)=N/OC(=O)c2ccccc2Cl)c(C(F)(F)F)o1	-1.2	-1.2	-2.7	0.5	68.4*	-4.6
CC(=O)Nc1c2c3c(cccc3n(C)c1=O)C(=O)c1ccccc1-2	-1.0	7.0	0.7	6.5	-0.9	-9.6
CCOc1ccccc1CNC(=O)CN1C(=O)CSc2ccc(S(=O)(=O)N3CCOCC3)cc21	-1.0	0.9	-4.4	0.6	+	-3.3
C=CCN=C1NC(c2ccc(C(F)(F)F)cc2)C(C(=O)OC)=C(C)N1C (centres undefined)	nt	nt	nt	nt	nt	-4.8
O=C(Nc1ccnn1C1CCN(C(=O)c2cccc(C(F)(F)F)c2)CC1)C1CC1	0.4	16.5*	-1.2	-0.2	-8.6	-6.2
Cc1ccc(CSc2nc3nc(C)cc(C)n3n2)cc1	0.1	0.6	4.7	1.7	-3.0	-5.1
CC(=O)NC12CC3CC(C1)CC(C(=O)Nc1ccc(C)c(S(=O)(=O)N4CCCCCC4)c1)(C3)C2	-1.4	nt	-3.5	0.8	-3.1	-5.4
O=C(CS(=O)(=O)c1ccccc1)c1cc2cc(F)ccc2oc1=O	-1.0	-4.2	-3.0	-0.2	78.8*	nt
O=C(Nc1ccccn1)Nc1ccccc1Cl	3.3	2.3	-1.1	2.5	31.0*	-5.9
COCCN(Cc1nnc(-c2cccs2)o1)C(=O)CN1C(=O)NC2(CCCCC2)C1=O	-1.2	-4.9	-4.2	-0.9	-2.3	-5.9
